ChEMBL document CHEMBL3774374, “The Effect of Small Molecules on Sterol Homeostasis: Measuring 7-Dehydrocholesterol in Dhcr7-Deficient Neuro2a Cells and Human Fibroblasts” (J Med Chem, 2016)
Activity calls are given as the source filed them. The rule behind the calls is not given here.

Tests used:
N2a = test: Decrease in 7-DHC levels in Dhcr7-deficient mouse Neuro2a cells at 1 uM by LC-MS/GC-MS analysis; type: functional, cell-based
Procedure, shortened: (§1)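 Dhcr7-deficient Neuro2a cells (13000/well, 0.5% FBS medium) on predeposited compound, 24 h at 37 °C. Hoechst-stained and imaged to count cells. Lysed in methanol containing isotope-labelled sterol standards, derivatized with PTAD 20 min at RT, then isocratic C18 UPLC-MS/SRM. Remaining extract silylated with BSTFA for GC-MS, quantified against d7-cholesterol. Follow-up runs in triplicate.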

[1] = biological target: T1, Delta(24)-sterol reductase (Mus musculus) (UniProt Q8VCH6); test: Inhibition of C-24 reductase in Dhcr7-deficient mouse Neuro2a cells assessed as increase in zymosterol levels at 1 uM by LC-MS/GC-MS analysis; type: cell-based; procedure, shortened: as §1
T1 sequence (whole entry): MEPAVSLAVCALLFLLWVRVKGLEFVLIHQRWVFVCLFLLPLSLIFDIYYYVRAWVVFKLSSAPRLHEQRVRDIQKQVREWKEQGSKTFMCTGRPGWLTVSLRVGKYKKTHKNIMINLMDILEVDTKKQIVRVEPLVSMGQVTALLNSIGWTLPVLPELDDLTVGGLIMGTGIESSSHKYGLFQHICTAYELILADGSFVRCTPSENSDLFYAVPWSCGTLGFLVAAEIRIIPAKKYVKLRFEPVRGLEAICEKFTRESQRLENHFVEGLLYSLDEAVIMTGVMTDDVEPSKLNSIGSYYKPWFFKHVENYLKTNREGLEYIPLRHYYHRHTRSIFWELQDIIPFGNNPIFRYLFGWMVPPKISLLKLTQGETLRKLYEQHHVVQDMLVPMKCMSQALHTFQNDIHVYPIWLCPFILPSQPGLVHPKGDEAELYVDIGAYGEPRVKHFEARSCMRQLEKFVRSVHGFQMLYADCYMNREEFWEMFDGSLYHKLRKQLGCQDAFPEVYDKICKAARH

[2] = biological target: T1, Delta(24)-sterol reductase (Mus musculus); test: Inhibition of DR24 in mouse Neuro2a cells assessed as decrease in 7-DHC levels at 1 uM by LC-MS/GC-MS analysis; type: cell-based
Procedure, shortened: (§2)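 Control Neuro2a cells (10000/well, 0.5% FBS) on compound, 24 h. Hoechst cell count, then methanol lysis with labelled standards (d7-7-DHC, 13C3-desmosterol, 13C3-lanosterol), PTAD derivatization 20 min at RT, UPLC-MS SRM. GC-MS of silylated extract for further sterols.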

[3] = biological target: T1, Delta(24)-sterol reductase (Mus musculus); test: Inhibition of C-24 reductase in Dhcr7-deficient mouse Neuro2a cells assessed as increase in desmosterol levels at 1 uM by LC-MS/GC-MS analysis; type: cell-based; procedure, shortened: as §1
[4] = biological target: T1, Delta(24)-sterol reductase (Mus musculus); test: Inhibition of DR24 in Dhcr7-deficient mouse Neuro2a cells assessed as decrease in 7-DHC levels at 1 uM by LC-MS/GC-MS analysis; type: cell-based; procedure, shortened: as §1
[5] = biological target: T2, 3-beta-hydroxysteroid-Delta(8),Delta(7)-isomerase (Mus musculus) (UniProt P70245); test: Inhibition of delta 8-7 isomerase in mouse Neuro2a cells assessed as decrease in 7-DHC levels at 1 uM by LC-MS/GC-MS analysis; type: cell-based; procedure, shortened: as §2
T2 sequence (whole entry): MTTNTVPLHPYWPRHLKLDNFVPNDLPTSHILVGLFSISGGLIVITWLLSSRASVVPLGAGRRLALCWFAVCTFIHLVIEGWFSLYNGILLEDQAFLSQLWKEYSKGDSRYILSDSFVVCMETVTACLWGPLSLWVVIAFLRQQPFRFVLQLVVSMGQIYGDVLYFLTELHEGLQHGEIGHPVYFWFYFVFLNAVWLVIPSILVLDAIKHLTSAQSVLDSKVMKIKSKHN

[6] = biological target: T2, 3-beta-hydroxysteroid-Delta(8),Delta(7)-isomerase (Mus musculus); test: Inhibition of delta 8-7 isomerase in Dhcr7-deficient mouse Neuro2a cells assessed as decrease in 7-DHC levels at 1 uM by LC-MS/GC-MS analysis; type: cell-based; procedure, shortened: as §1
[7] = biological target: T3, Delta(24)-sterol reductase (Homo sapiens) (UniProt Q15392); test: Inhibition of DR24 in human SLOS fibroblasts assessed as decrease in 7-DHC levels at 10 nM after 5 days by LC-MS/GC-MS analysis
T3 sequence (whole entry): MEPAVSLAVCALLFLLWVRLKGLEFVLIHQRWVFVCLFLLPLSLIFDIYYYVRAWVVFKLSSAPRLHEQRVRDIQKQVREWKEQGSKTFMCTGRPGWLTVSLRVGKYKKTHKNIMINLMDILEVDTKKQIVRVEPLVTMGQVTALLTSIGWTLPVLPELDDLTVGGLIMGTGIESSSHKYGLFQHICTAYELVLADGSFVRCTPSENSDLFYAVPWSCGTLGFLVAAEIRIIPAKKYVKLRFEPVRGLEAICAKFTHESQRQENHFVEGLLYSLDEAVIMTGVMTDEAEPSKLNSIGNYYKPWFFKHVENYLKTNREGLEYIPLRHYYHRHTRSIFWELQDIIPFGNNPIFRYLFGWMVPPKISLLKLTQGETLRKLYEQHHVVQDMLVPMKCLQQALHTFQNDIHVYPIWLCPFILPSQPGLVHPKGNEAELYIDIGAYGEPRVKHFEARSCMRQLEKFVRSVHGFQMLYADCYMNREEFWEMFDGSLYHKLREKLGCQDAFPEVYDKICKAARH
Procedure, shortened: (§3)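 SLOS patient skin fibroblasts (passage 8–20) grown in 96-well plates in delipidated serum with compound for 5 days; three different SLOS lines. Sterols quantified by PTAD-derivatized UPLC-MS plus GC-MS; 7-DHC expressed as percentage of untreated cells.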

[8] = biological target: 3-beta-hydroxysteroid-Delta(8),Delta(7)-isomerase (Homo sapiens) (UniProt Q15125); test: Inhibition of delta 8-7 isomerase in human SLOS fibroblasts assessed as decrease in 7-DHC levels at 10 nM after 5 days by LC-MS/GC-MS analysis; procedure, shortened: as §3
3-beta-hydroxysteroid-Delta(8),Delta(7)-isomerase (Homo sapiens), sequence (Q15125 whole entry): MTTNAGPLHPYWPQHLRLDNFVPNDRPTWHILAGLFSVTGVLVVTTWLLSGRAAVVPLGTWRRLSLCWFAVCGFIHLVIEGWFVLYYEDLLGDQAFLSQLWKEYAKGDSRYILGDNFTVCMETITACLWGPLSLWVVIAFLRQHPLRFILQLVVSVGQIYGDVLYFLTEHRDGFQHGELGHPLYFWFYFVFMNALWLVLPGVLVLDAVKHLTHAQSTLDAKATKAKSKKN

[9] = biological target: T2, 3-beta-hydroxysteroid-Delta(8),Delta(7)-isomerase (Mus musculus); test: Inhibition of delta 8-7 isomerase in Dhcr7-deficient mouse Neuro2a cells assessed as decrease in 7-DHC levels at 200 nM after 24 hrs by LC-MS analysis; type: cell-based
Procedure, shortened: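 384-well screen: Dhcr7-deficient Neuro2a cells (13000/well) dispensed in 0.5% FBS medium onto predeposited compound (five wells each at 20 and 200 nM) and incubated 24 h at 37 °C. Nuclei Hoechst-stained and counted by automated imaging. Cells lysed in MeOH with deuterated and 13C standards, then derivatised with PTAD for 20 min at RT. 7-DHC measured by isocratic UPLC-MS (SRM) and expressed as pg per cell; DMSO wells served as controls.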

Fibroblast = test: Decrease in cholesterol levels in human SLOS fibroblasts at 10 nM after 5 days by LC-MS/GC-MS analysis; type: functional, cell-based; procedure, shortened: as §3
[10] = Cytotoxicity against human SLOS fibroblasts at 5 uM after 5 days by Cell Titer assay; type: cell-based; conditions: fibroblast, 120 h
[11] = biological target: T1, Delta(24)-sterol reductase (Mus musculus); test: Inhibition of DR24 in Dhcr7-deficient mouse Neuro2a cells assessed as decrease in 7-DHC levels at 200 nM after 24 hrs by LC-MS analysis; type: cell-based
Procedure, shortened: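 384-well screen: Dhcr7-deficient Neuro2a cells (13000/well, 0.5% FBS) with compound at 20 or 200 nM (five wells each), 24 h at 37 °C. Cells counted after Hoechst imaging, then methanol lysis with d7-7-DHC standard, PTAD derivatization 20 min at RT, UPLC-MS SRM (7-DHC 560→365). Read-out is pg 7-DHC per cell.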

[12] = biological target: T4, Lanosterol 14-alpha demethylase (Mus musculus, UniProt Q8K0C4); test: Inhibition of 14 alpha demethylase in Dhcr7-deficient mouse Neuro2a cells assessed as decrease in desmosterol levels at 1 uM by LC-MS/GC-MS analysis; type: cell-based; procedure, shortened: as §1
T4 sequence (Q8K0C4 whole entry): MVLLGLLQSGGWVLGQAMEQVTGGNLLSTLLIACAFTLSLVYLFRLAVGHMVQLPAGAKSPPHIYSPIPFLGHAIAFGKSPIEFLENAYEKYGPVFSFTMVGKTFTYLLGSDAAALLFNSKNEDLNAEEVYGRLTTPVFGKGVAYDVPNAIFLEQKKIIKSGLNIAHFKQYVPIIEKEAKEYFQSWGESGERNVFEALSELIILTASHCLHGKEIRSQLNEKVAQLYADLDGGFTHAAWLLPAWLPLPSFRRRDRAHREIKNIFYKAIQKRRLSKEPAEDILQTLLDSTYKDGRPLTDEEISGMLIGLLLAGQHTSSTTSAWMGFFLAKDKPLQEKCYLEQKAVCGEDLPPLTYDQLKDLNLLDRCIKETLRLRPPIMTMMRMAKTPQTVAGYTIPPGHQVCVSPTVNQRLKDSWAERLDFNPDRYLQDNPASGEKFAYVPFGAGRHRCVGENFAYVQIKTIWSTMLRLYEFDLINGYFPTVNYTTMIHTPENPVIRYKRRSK

[13] = biological target: T4, Lanosterol 14-alpha demethylase; test: Inhibition of 14 alpha demethylase in Dhcr7-deficient mouse Neuro2a cells assessed as increase in lanosterol levels at 1 uM by LC-MS/GC-MS analysis; type: cell-based; procedure, shortened: as §1
[14] = Antiproliferative activity against Dhcr7-deficient mouse Neuro2a cells at 500 nM; type: cell-based; conditions: n2a, 0.5 µM
Procedure, shortened: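 Dhcr7-deficient Neuro2a cells treated with compound; proliferation followed by Hoechst nuclear staining and automated microscope imaging with cell counts per well.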

[15] = biological target: T4, Lanosterol 14-alpha demethylase; test: Inhibition of 14 alpha demethylase in Dhcr7-deficient mouse Neuro2a cells assessed as decrease in 7-DHC levels at 1 uM by LC-MS/GC-MS analysis; type: cell-based; procedure, shortened: as §1
[16] = biological target: T4, Lanosterol 14-alpha demethylase; test: Inhibition of 14 alpha demethylase in Dhcr7-deficient mouse Neuro2a cells assessed as increase in cholesterol levels at 1 uM by LC-MS/GC-MS analysis; type: cell-based; procedure, shortened: as §1
[17] = biological target: T2, 3-beta-hydroxysteroid-Delta(8),Delta(7)-isomerase (Mus musculus); test: Inhibition of delta 8-7 isomerase in Dhcr7-deficient mouse Neuro2a cells assessed as increase in zymosterol levels at 1 uM by LC-MS/GC-MS analysis; type: cell-based
Procedure, shortened: (§4)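 Follow-up (verification) assay in 96-well plates, run as the 384-well screen, in triplicate, at varying compound concentrations. Cells counted by Hoechst imaging, washed with PBS, then lysed in MeOH with BHT/TPP and isotope standards (d7-Chol, d7-7-DHC, 13C3-Des, 13C3-Lan). Sterols derivatised with PTAD for 20 min at RT and quantified by C18 UPLC-MS (SRM). Remaining sample silylated with BSTFA and run on GC-MS, quantified against d7-Chol.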

[18] = biological target: T2, 3-beta-hydroxysteroid-Delta(8),Delta(7)-isomerase (Mus musculus); test: Inhibition of delta 8-7 isomerase in Dhcr7-deficient mouse Neuro2a cells assessed as decrease in cholesterol levels at 1 uM by LC-MS/GC-MS analysis; type: cell-based; procedure, shortened: as §4
[19] = biological target: T2, 3-beta-hydroxysteroid-Delta(8),Delta(7)-isomerase (Mus musculus); test: Inhibition of delta 8-7 isomerase in Dhcr7-deficient mouse Neuro2a cells assessed as increase in zymostenol levels at 1 uM by LC-MS/GC-MS analysis; type: cell-based; procedure, shortened: as §4

Row | Structure (SMILES) | Activity (N2a) | Decrease in 7-DHC levels (active/inactive call) [2] | inhibition [4] | Activity (decrease in 7-DHC levels) [5] | inhibition [6] | inhibition [7] | inhibition [8] | Activity (Fibroblast) | Activity [10] | also measured
1 | CCCC1O[C@@H]2C[C@H]3[C@@H]4CCC5=CC(=O)C=C[C@]5(C)[C@H]4[C@@H](O)C[C@]3(C)[C@]2(C(=O)CO)O1 (stereo not given in full) | Active | – | – | – | – | – | – | – | – | –
2 | CCN(CC)CCO[C@H]1CC[C@@]2(C)C(=CC[C@@H]3[C@@H]2CC[C@]2(C)C(=O)CC[C@@H]32)C1 | Active | – | – | – | – | – | – | – | – | –
3 | C[C@H]1c2cccc(O)c2C(=O)C2=C(O)[C@]3(O)C(=O)C(C(N)=O)=C(O)[C@@H](N(C)C)[C@@H]3[C@@H](O)[C@@H]21 | Active | – | – | – | – | – | – | – | – | –
4 | Oc1ccc2c(c1)CC[C@H](c1ccccc1)[C@@H]2c1ccc(OCCN2CCCC2)cc1 | – | Active | Active | Active | Active | – | – | – | – | inhibition [1]: Active; inhibition [3]: Active
5 | Cc1c(-c2ccc(O)cc2)n(Cc2ccc(OCCN3CCCCCC3)cc2)c2ccc(O)cc12 [BAZEDOXIFENE] | – | Active | Active | Active | Active | Active | Active | inactive | Toxic | inhibition [9]: Active; inhibition [11]: Active
6 | Oc1c(Cl)cc(Cl)c2cccnc12 [CHLOROXINE] | – | – | – | – | – | – | – | – | – | inhibition (INH) [12]: Active; inhibition (INH) [13]: Active; Activity [14]: Toxic; inhibition (INH) [15]: Active; inhibition (INH) [16]: Active
7 | Oc1c(Cl)cc(Cl)c(Cl)c1Cc1c(O)c(Cl)cc(Cl)c1Cl [HEXACHLOROPHENE] | – | – | – | – | – | – | – | – | – | inhibition (INH) [12]: Active; inhibition (INH) [13]: Active; Activity [14]: Toxic; inhibition (INH) [15]: Active; inhibition (INH) [16]: Active
8 | O=C(c1ccc(OCCN2CCCCC2)cc1)c1c(-c2ccc(O)cc2)sc2cc(O)ccc12 [RALOXIFENE] | – | Active | Active | Active | Active | Active | Active | inactive | Toxic | inhibition [1]: Active; inhibition [3]: Active
9 | CC/C(=C(\c1ccccc1)c1ccc(OCCN(C)C)cc1)c1ccccc1 [TAMOXIFEN] | – | Active | Active | Active | Active | Active | Active | inactive | Toxic | inhibition [17]: Active; inhibition [18]: Active; inhibition [19]: Active
